Assay results published in ChEMBL document CHEMBL1146966, “Beta'-hydroxy-alpha,beta-unsaturated ketones: a new pharmacophore for the design of anticancer drugs” (2006).

Experiments:
Format in all cases: functional
A2780 = test: Antiproliferative activity against A2780 cell line after 48 hrs by SRB assay; conditions: Homo sapiens, A2780, 48 h
How it was run: (§1)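 Human solid tumor cells exposed 48 h to compound in duplicate at five tenfold dilutions, top final concentration 100 µM (DMSO stock at 400× that; controls got matching DMSO). Cells precipitated with ice-cold 50% TCA, fixed 60 min at 4 °C, stained by SRB, OD read at 490 nm. Percentage growth from OD at start versus end of exposure, corrected for medium-only background. GI50 = concentration giving PG +50 (NCI protocol); means of two to four experiments.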

SW1573 = test: Antiproliferative activity against SW1573 cell line after 48 hrs by SRB assay; conditions: Homo sapiens, SW1573, 48 h; how it was run: as §1
WiDr = test: Antiproliferative activity against WiDr cell line after 48 hrs by SRB assay; conditions: Homo sapiens; how it was run: as §1

Row | GI50 (A2780) | GI50 (SW1573) | SMILES | GI50 (WiDr)
1 | 18 µM | 24 µM | CC(C)C/C=C(\CO)C(=O)c1ccccc1 | 19 µM
2 | 28 µM | 36 µM | C/C(=C\C1CCCCC1)C(=O)c1ccccc1 | 41 µM
3 | 2.6 µM | 13 µM | CC(C)CC(O)CC(=O)/C=C\c1ccccc1 (stereo not drawn) | 16 µM
4 | 21 µM | 30 µM | CC(=O)/C=C/C1CCCCC1 | 23 µM
5 | 91 µM | 79 µM | CCCCCC/C=C/C(C)=O | 56 µM
6 | > 100 µM | > 100 µM | C/C(=C\CC(C)C)C(=O)c1ccccc1 | > 100 µM
7 | 16 µM | 30 µM | O=C(/C=C/CCCCCCCCCCBr)CC(O)CCCCCCCCCCBr (stereo not drawn) | 32 µM
8 | 1.8 µM | 3.1 µM | O=C(/C=C/C1CCCCC1)CC(O)C1CCCCC1 (stereo not drawn) | 2.9 µM
9 | 20 µM | 31 µM | CC(C)C/C=C/C(=O)c1ccccc1 | 22 µM
10 | 5.5 µM | 11 µM | CC(C)CC(O)C(C)C(=O)/C=C\c1ccc(Br)cc1 (stereo not drawn) | 12 µM
11 | 3.9 µM | 12 µM | Cc1ccc(/C=C\C(=O)CC(O)CC(C)C)cc1 (stereo not drawn) | 15 µM
12 | 9.9 µM | 26 µM | CC(C)(C)/C=C/C(=O)CC(O)C(C)(C)C (stereo not drawn) | 59 µM
13 | 17 µM | 27 µM | CC(C)C/C=C/C(=O)CC(O)CC(C)C (stereo not drawn) | 21 µM
14 | 26 µM | 25 µM | CCCCCC/C=C/C(=O)CC(O)CCCCCC (stereo not drawn) | 31 µM
15 | 3.3 µM | 4.3 µM | O=C(/C=C/c1ccccc1)CC(O)c1ccccc1 (stereo not drawn) | 14 µM
16 | 21 µM | 33 µM | CC(C)C/C=C(/C(=O)c1ccccc1)c1ccccc1 | 21 µM
